# Source: ChEMBL document CHEMBL1150790, “Biochemical characterization of PER-2 and genetic environment of blaPER-2” (Antimicrob Agents Chemother, 2007)
# B1: PER-2 beta-lactamase (Citrobacter freundii), A2RP81 (protein)
# chain: MNVITKCVFTASALLMLGLSSFVVSAQSPLLKEQIETIVTGKKATVGVAVWGPDDLEPLLLNPFEKFPMQSVFKLHLAMLVLHQVDQGKLDLNQSVTVNRAAVLQNTWSPMMKDHQGDEFTVAVQQLLQYSVSHSDNVACDLLFELVGGPQALHAYIQSLGVKEAAVVANEAQMHADDQVQYQNWTSMKAAAQVLQKFEQKKQLSETSQALLWKWMVETTTGPQRLKGLLPAGTIVAHKTGTSGVRAGKTAATNDAGVIMLPDGRPLLVAVFVKDSAESERTNEAIIAQVAQAAYQFELKKLSAVSPD
# Experiments:
# Escherichia coli [1] = assay: Antimicrobial activity against Escherichia coli 33587-TC9 by agar dilution method; type: functional
# Summary of the method: (§1)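 MICs were determined by agar dilution following CLSI guidelines, with inoculum applied by a Steers multipoint inoculator.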
# [2] = target: T1, PER-2 beta-lactamase (Citrobacter freundii) (UniProt A2RP81); assay: Ratio of Kcat to Km of Citrobacter freundii PER2 beta lactamase relative to cephalothin
# T1 sequence (whole entry): B1 chain
# Summary of the method: (§2)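 Purified recombinant PER-2 (E. coli BL21(DE3) expression, Q-Sepharose purification) was assayed spectrophotometrically at 30°C in 500 μl. kcat and Km came from initial steady-state rates.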
# Citrobacter freundii = assay: Antimicrobial activity against Citrobacter freundii 33587 isolate by agar dilution method; type: functional; summary of the method: as §1
# Escherichia coli [3] = assay: Antimicrobial activity against Escherichia coli CAG12177 by agar dilution method; type: functional; summary of the method: as §1
# PER-2 beta-lactamase = target: T2, PER-2 beta-lactamase (Citrobacter freundii, UniProt A2RP81); assay: Inhibition of Citrobacter freundii PER2 beta lactamase
# T2 sequence (A2RP81 whole entry): B1 chain
# Summary of the method: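 Purified recombinant PER-2 was incubated with the drug plus 100 μM nitrocefin as reporter substrate in 500 μl at 30°C. Residual enzyme activity was read spectrophotometrically. Apparent Km values were derived as competitive inhibitor constants (Ki).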
# Alcaligenes faecalis [4] = assay: Ratio of Kcat to Km of Alcaligenes faecalis PER2 beta lactamase
# Summary of the method: (§3)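 Purified recombinant PER-2 (expressed in E. coli BL21(DE3) from pET28a(+), IPTG-induced, Q-Sepharose purified). β-Lactam hydrolysis was followed spectrophotometrically at 30°C. For good substrates, Km and kcat came from initial rates. […] For poor substrates, kcat came from complete hydrolysis time courses.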
# Alcaligenes faecalis [5] = assay: Activity of Alcaligenes faecalis PER2 beta lactamase; summary of the method: as §3
# [6] = substrate: CCN1CCN(C(=O)N[C@@H](C(=O)N[C@@H]2C(=O)N3C(C(=O)O)=C(CSc4nnnn4C)CS[C@H]23)c2ccc(O)cc2)C(=O)C1=O; assay: (§4) Ratio of Kcat to Km of Citrobacter freundii PER2 beta lactamase; summary of the method: as §2
# [7] = substrate: CO/N=C(\C(=O)N[C@@H]1C(=O)N2C(C(=O)[O-])=C(C[N+]3(C)CCCC3)CS[C@H]12)c1csc(N)n1; assay: as §4; summary of the method: as §2
# [8] = substrate: O=C(Cc1cccs1)N[C@@H]1C(=O)N2C(C(=O)O)=C(/C=C/c3ccc([N+](=O)[O-])cc3[N+](=O)[O-])CS[C@H]12; assay: as §4; summary of the method: as §2
# [9] = substrate: CC(=O)OCC1=C(C(=O)O)N2C(=O)[C@@H](NC(=O)Cc3cccs3)[C@H]2SC1; assay: as §4; summary of the method: as §2
# [10] = substrate: CO/N=C(\C(=O)N[C@@H]1C(=O)N2C(C(=O)O)=C(COC(C)=O)CS[C@H]12)c1csc(N)n1; assay: as §4; summary of the method: as §2
# [11] = substrate: CO/N=C(\C(=O)N[C@@H]1C(=O)N2C(C(=O)O)=C(COC(N)=O)CS[C@H]12)c1ccco1; assay: as §4; summary of the method: as §2
# [12] = substrate: CC(C)(O/N=C(\C(=O)N[C@@H]1C(=O)N2C(C(=O)[O-])=C(C[n+]3ccccc3)CS[C@H]12)c1csc(N)n1)C(=O)O; assay: as §4; summary of the method: as §2
# [13] = substrate: CC1(C)S[C@@H]2[C@H](NC(=O)Cc3ccccc3)C(=O)N2[C@H]1C(=O)O; assay: as §4; summary of the method: as §2
# [14] = substrate: C[C@H]1[C@H](NC(=O)/C(=N\OC(C)(C)C(=O)O)c2csc(N)n2)C(=O)N1S(=O)(=O)O; assay: as §4; summary of the method: as §2
# [15] = substrate: CCN1CCN(C(=O)N[C@@H](C(=O)N[C@@H]2C(=O)N3[C@@H]2SC(C)(C)[C@@H]3C(=O)O)c2ccccc2)C(=O)C1=O; assay: as §4; summary of the method: as §2
# [16] = substrate: CC1(C)S[C@@H]2[C@H](NC(=O)[C@H](N)c3ccccc3)C(=O)N2[C@H]1C(=O)O; assay: as §4; summary of the method: as §2
# [17] = substrate: CCN1CCN(C(=O)N[C@@H](C(=O)N[C@@H]2C(=O)N3C(C(=O)O)=C(CSc4nnnn4C)CS[C@H]23)c2ccc(O)cc2)C(=O)C1=O; assay: (§5) Activity of Citrobacter freundii PER2 beta lactamase
# [18] = substrate: CO/N=C(\C(=O)N[C@@H]1C(=O)N2C(C(=O)[O-])=C(C[N+]3(C)CCCC3)CS[C@H]12)c1csc(N)n1; assay: as §5
# [19] = substrate: O=C(Cc1cccs1)N[C@@H]1C(=O)N2C(C(=O)O)=C(/C=C/c3ccc([N+](=O)[O-])cc3[N+](=O)[O-])CS[C@H]12; assay: as §5
# [20] = substrate: CC(=O)OCC1=C(C(=O)O)N2C(=O)[C@@H](NC(=O)Cc3cccs3)[C@H]2SC1; assay: as §5
# [21] = substrate: CO/N=C(\C(=O)N[C@@H]1C(=O)N2C(C(=O)O)=C(COC(C)=O)CS[C@H]12)c1csc(N)n1; assay: as §5
# [22] = substrate: CO/N=C(\C(=O)N[C@@H]1C(=O)N2C(C(=O)O)=C(COC(N)=O)CS[C@H]12)c1ccco1; assay: as §5
# [23] = substrate: C[C@@H](O)[C@H]1C(=O)N2C(C(=O)O)=C(SCCNC=N)C[C@H]12; assay: as §5
# [24] = substrate: CC(C)(O/N=C(\C(=O)N[C@@H]1C(=O)N2C(C(=O)[O-])=C(C[n+]3ccccc3)CS[C@H]12)c1csc(N)n1)C(=O)O; assay: as §5
# [25] = substrate: CC1(C)S[C@@H]2[C@H](NC(=O)Cc3ccccc3)C(=O)N2[C@H]1C(=O)O; assay: as §5
# [26] = substrate: CO[C@@]1(NC(=O)Cc2cccs2)C(=O)N2C(C(=O)O)=C(COC(N)=O)CS[C@@H]21; assay: as §5
# [27] = substrate: C[C@H]1[C@H](NC(=O)/C(=N\OC(C)(C)C(=O)O)c2csc(N)n2)C(=O)N1S(=O)(=O)O; assay: as §5
# [28] = substrate: CCN1CCN(C(=O)N[C@@H](C(=O)N[C@@H]2C(=O)N3[C@@H]2SC(C)(C)[C@@H]3C(=O)O)c2ccccc2)C(=O)C1=O; assay: as §5
# [29] = substrate: CC1(C)S[C@@H]2[C@H](NC(=O)[C@H](N)c3ccccc3)C(=O)N2[C@H]1C(=O)O; assay: as §5
molecule,measurement,setting,value
CO/N=C(\C(=O)N[C@@H]1C(=O)N2C(C(=O)[O-])=C(C[N+]3(C)CCCC3)CS[C@H]12)c1csc(N)n1,MIC,Escherichia coli [1],8 µg/mL
same,Activity,[2],3%
same,MIC,Citrobacter freundii,16 µg/mL
same,MIC,Escherichia coli [3],≤ 0.063 µg/mL
CC1(C)S[C@@H]2[C@H](NC(=O)Cc3ccccc3)C(=O)N2[C@H]1C(=O)O,Activity,[2],18%
CCN1CCN(C(=O)N[C@@H](C(=O)N[C@@H]2C(=O)N3C(C(=O)O)=C(CSc4nnnn4C)CS[C@H]23)c2ccc(O)cc2)C(=O)C1=O,Activity,[2],15%
CO/N=C(\C(=O)N[C@@H]1C(=O)N2C(C(=O)O)=C(COC(N)=O)CS[C@H]12)c1ccco1,Activity,[2],45%
O=C(Cc1cccs1)N[C@@H]1C(=O)N2C(C(=O)O)=C(/C=C/c3ccc([N+](=O)[O-])cc3[N+](=O)[O-])CS[C@H]12,Activity,[2],224%
CC1(C)S[C@@H]2[C@H](NC(=O)[C@H](N)c3ccccc3)C(=O)N2[C@H]1C(=O)O [AMPICILLIN],MIC,Escherichia coli [1],> 512 µg/mL
same,Activity,[2],49%
same,MIC,Citrobacter freundii,> 512 µg/mL
same,MIC,Escherichia coli [3],0.25 µg/mL
C[C@H]1[C@H](NC(=O)/C(=N\OC(C)(C)C(=O)O)c2csc(N)n2)C(=O)N1S(=O)(=O)O [AZTREONAM],MIC,Escherichia coli [1],256 µg/mL
same,Activity,[2],18%
same,Ki,PER-2 beta-lactamase,2000 nM
same,MIC,Citrobacter freundii,256 µg/mL
same,MIC,Escherichia coli [3],≤ 0.016 µg/mL
CO/N=C(\C(=O)N[C@@H]1C(=O)N2C(C(=O)O)=C(COC(C)=O)CS[C@H]12)c1csc(N)n1 [CEFOTAXIME],MIC,Escherichia coli [1],64 µg/mL
same,Activity,[2],113%
same,MIC,Citrobacter freundii,64 µg/mL
same,MIC,Escherichia coli [3],≤ 0.063 µg/mL
CO[C@@]1(NC(=O)Cc2cccs2)C(=O)N2C(C(=O)O)=C(COC(N)=O)CS[C@@H]21 [CEFOXITIN],MIC,Escherichia coli [1],0.125 µg/mL
same,Activity,[2],18%
same,Ki,PER-2 beta-lactamase,140 nM
same,MIC,Citrobacter freundii,1 µg/mL
same,MIC,Escherichia coli [3],≤ 0.063 µg/mL
CC(C)(O/N=C(\C(=O)N[C@@H]1C(=O)N2C(C(=O)[O-])=C(C[n+]3ccccc3)CS[C@H]12)c1csc(N)n1)C(=O)O [CEFTAZIDIME],MIC,Escherichia coli [1],> 128 µg/mL
same,Activity,[2],64%
same,kcat/Km,Alcaligenes faecalis [4],30000 M⁻¹ s⁻¹
same,Km,Alcaligenes faecalis [5],806 µM
same,MIC,Citrobacter freundii,128 µg/mL
same,MIC,Escherichia coli [3],≤ 0.063 µg/mL
CC(=O)OCC1=C(C(=O)O)N2C(=O)[C@@H](NC(=O)Cc3cccs3)[C@H]2SC1 [CEPHALOTHIN],MIC,Escherichia coli [1],> 512 µg/mL
same,Activity,[2],100%
same,MIC,Citrobacter freundii,512 µg/mL
same,MIC,Escherichia coli [3],0.5 µg/mL
O=C(N[C@H](CO)[C@H](O)c1ccc([N+](=O)[O-])cc1)C(Cl)Cl [CHLORAMPHENICOL],MIC,Escherichia coli [1],> 32 µg/mL
same,MIC,Citrobacter freundii,> 32 µg/mL
same,MIC,Escherichia coli [3],2 µg/mL
C[C@@H](O)[C@H]1C(=O)N2C(C(=O)O)=C(SCCNC=N)C[C@H]12 [IMIPENEM ANHYDROUS],MIC,Escherichia coli [1],0.125 µg/mL
same,Ki,PER-2 beta-lactamase,60 nM
same,MIC,Citrobacter freundii,0.063 µg/mL
same,MIC,Escherichia coli [3],≤ 0.063 µg/mL
NC[C@H]1O[C@H](O[C@H]2[C@H](O)[C@@H](O[C@H]3O[C@H](CO)[C@@H](O)[C@H](N)[C@H]3O)[C@H](N)C[C@@H]2N)[C@H](O)[C@@H](O)[C@@H]1O [KANAMYCIN],MIC,Escherichia coli [1],> 128 µg/mL
same,MIC,Citrobacter freundii,> 128 µg/mL
same,MIC,Escherichia coli [3],≤ 0.25 µg/mL
CCn1cc(C(=O)O)c(=O)c2ccc(C)nc21 [NALIDIXIC ACID],MIC,Escherichia coli [1],> 128 µg/mL
same,MIC,Citrobacter freundii,2 µg/mL
same,MIC,Escherichia coli [3],> 128 µg/mL
CCN1CCN(C(=O)N[C@@H](C(=O)N[C@@H]2C(=O)N3[C@@H]2SC(C)(C)[C@@H]3C(=O)O)c2ccccc2)C(=O)C1=O [PIPERACILLIN],MIC,Escherichia coli [1],256 µg/mL
same,Activity,[2],30%
same,Ki,PER-2 beta-lactamase,200 nM
same,MIC,Citrobacter freundii,256 µg/mL
same,MIC,Escherichia coli [3],0.063 µg/mL
CN(C)[C@@H]1C(O)=C(C(N)=O)C(=O)[C@@]2(O)C(O)=C3C(=O)c4c(O)cccc4[C@@](C)(O)[C@H]3C[C@@H]12 [TETRACYCLINE],MIC,Escherichia coli [1],32 µg/mL
same,MIC,Citrobacter freundii,0.5 µg/mL
same,MIC,Escherichia coli [3],32 µg/mL
B1,kcat/Km,[6],100000 M⁻¹ s⁻¹
same,kcat/Km,[7],20000 M⁻¹ s⁻¹
same,kcat/Km,[8],1.5e+06 M⁻¹ s⁻¹
same,kcat/Km,[9],670000 M⁻¹ s⁻¹
same,kcat/Km,[10],760000 M⁻¹ s⁻¹
same,kcat/Km,[11],300000 M⁻¹ s⁻¹
same,kcat/Km,[12],430000 M⁻¹ s⁻¹
same,kcat/Km,[13],120000 M⁻¹ s⁻¹
same,kcat/Km,[14],120000 M⁻¹ s⁻¹
same,kcat/Km,[15],200000 M⁻¹ s⁻¹
same,kcat/Km,[16],350000 M⁻¹ s⁻¹
same,Km,[17],5 µM
same,kcat,[17],0.5 s⁻¹
same,Km,[18],16 µM
same,kcat,[18],0.39 s⁻¹
same,Km,[19],32 µM
same,kcat,[19],48 s⁻¹
same,Km,[20],9 µM
same,kcat,[20],6 s⁻¹
same,Km,[21],46 µM
same,kcat,[21],34 s⁻¹
same,Km,[22],21 µM
same,kcat,[22],6 s⁻¹
same,kcat,[23],< 0.001 s⁻¹
same,Km,[24],320 µM
same,kcat,[24],140 s⁻¹
same,Km,[25],16 µM
same,kcat,[25],2 s⁻¹
same,kcat,[26],< 0.001 s⁻¹
same,kcat,[27],0.23 s⁻¹
same,kcat,[28],0.04 s⁻¹
same,Km,[29],38 µM
same,kcat,[29],12 s⁻¹
